Published values from different studies.
Each line is one published result; the experiments were not run side by side.
Target: Homeodomain-interacting protein kinase 1 (HIPK1, Homo sapiens, UniProt Q86Z02)

SMILES | read-out | action | method | concentration | quantity | result
Cn1cc(-c2cccc(N3CCc4c(sc5c4CC(C)(C)C5)C3=O)c2CO)cc(Nc2ccncn2)c1=O | enzyme activity | inhibitor |  | 1 µM | inhibition | -2%
Cc1nn(C)cc1-c1nc2c(N3CCN(Cc4ccc(Cl)cc4)CC3)c(Cl)cnc2[nH]1 | binding |  | competition with immobilised ligand | 1 µM | remaining binding | 66%
Nc1ncc(-c2nc(N3CCOCC3)nc(N3CCOCC3)n2)c(C(F)F)n1 | binding |  | competition with immobilised ligand | 10 µM | remaining binding | 69%
COc1ncccc1-c1cnn2ccc(N3CCN(C(=O)OC(C)C)CC3)nc12 | binding |  | competition with immobilised ligand | 1 µM | remaining binding | 92%
O=c1[nH]c2ccccc2n1C1CCN(Cc2ccc(-c3[nH]c4cc5ncnc5cc4nc3-c3ccccc3)cc2)CC1 | cell-free assay |  |  | 0.5 µM | remaining signal | 106%
Cn1cncc1[C@@](O)(COc1ccc(C#N)cc1-c1ccc(OC(F)(F)F)cc1)c1ccc(C#N)cc1 | cell-free assay |  | competition with immobilised ligand | 1 µM | remaining binding | 79%
Cn1cc(-c2cc(F)cc(N3CCn4c(cc5c4CCCC5)C3=O)c2CO)cc(Nc2ccc(N3CCN(C4COC4)CC3)cn2)c1=O | enzyme activity | inhibitor |  | 0.1 µM | inhibition | 5%
CC(C)(C)c1cc(C=C(C#N)C#N)cc(Br)c1O | enzyme activity | inhibitor |  | 0.5 µM | remaining activity | 104%
